Assay results from ChEMBL document CHEMBL3272204, “Products from furans. 1. Sunthesis and anticoccidial and antimicrobial activity of 5-amino-5,6-dihydro-6-methoxy-2-methyl-2-(4'-biphenylyl)-2H-pyran-3(4H)-ones and related compounds” (1976).
≈ marks a conversion by molar mass, not a printed value. Calls of active or inactive are those of the source. The calls are words filed in the database; no cut-off is given here.

Legend:
[1] = test system: Eimeria tenella; assay: Anticoccidal activity against Eimeria tenella assessed as improved weight gain in chicken at 0.05%, po; assay type: functional, organism-based
Method in brief: (§1)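 Chickens with experimental coccidiosis received compound orally in the diet at 0.05%, starting 1 day before infection. Efficacy was judged 6 days later from survival and weight gain.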

[2] = Antifungal activity against Trichophyton granulosum assessed as growth inhibition after 10 days at 28 degC; assay type: functional; conditions: Trichophyton mentagrophytes var. granulosum
Method in brief: (§2)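 Twofold serial dilutions in Sabouraud broth. The minimum inhibitory concentration was read after 10 days at 28°.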

[3] = test system: Eimeria acervulina; assay: Anticoccidal activity against Eimeria acervulina assessed as improved weight gain and mortality in chicken relative to noninfected control; assay type: functional, organism-based; method in brief: as §1
[4] = test system: Eimeria tenella; assay: Anticoccidal activity against Eimeria tenella assessed as improved weight gain and mortality in chicken relative to noninfected control; assay type: functional, organism-based; method in brief: as §1
[5] = test system: Pseudomonas aeruginosa; assay: Antibacterial activity against Pseudomonas aeruginosa assessed as growth inhibition after 24 hrs; assay type: functional
Method in brief: (§3)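 Twofold serial dilutions in nutrient broth. The minimum concentration inhibiting visible growth was read after 24 hr incubation at 37°.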

[6] = test system: Nannizzia gypsea; assay: Antifungal activity against Microsporum gypseum assessed as growth inhibition after 10 days at 28 degC; assay type: functional; method in brief: as §2
[7] = test system: Staphylococcus; assay: Antibacterial activity against penicillin-resistant Staphylococcus pyogenes assessed as growth inhibition after 24 hrs; assay type: functional
Method in brief: (§4)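 Halving (twofold) serial dilutions of compound in nutrient broth, in vitro. Incubated 24 hr at 37°. Value reported is the lowest concentration that inhibited growth.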

[8] = test system: Escherichia coli; assay: Antibacterial activity against Escherichia coli 198 assessed as growth inhibition after 24 hrs; assay type: functional; method in brief: as §3
[9] = test system: Serratia marcescens; assay: Antibacterial activity against Serratia marcescens assessed as growth inhibition after 24 hrs; assay type: functional; method in brief: as §3
[10] = test system: Klebsiella pneumoniae; assay: Antibacterial activity against Klebsiella pneumoniae assessed as growth inhibition after 24 hrs; assay type: functional; method in brief: as §3
[11] = test system: Klebsiella aerogenes; assay: Antibacterial activity against Aerobacter aerogenes assessed as growth inhibition after 24 hrs; assay type: functional; method in brief: as §3
[12] = (§5) Antibacterial activity against Salmonella pullorum assessed as growth inhibition after 24 hrs; assay type: functional, Salmonella enterica subsp. enterica serovar Pullorum; method in brief: as §3
[13] = test system: Candida albicans; assay: Antifungal activity against Candida albicans assessed as growth inhibition after 5 days at 37 degC; assay type: functional
Method in brief: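 Twofold serial dilutions in Sabouraud broth. The minimum inhibitory concentration was read after 5 days at 37°.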

[14] = test system: Staphylococcus; assay: Antibacterial activity against penicillin-sensitive Staphylococcus pyogenes assessed as growth inhibition after 24 hrs; assay type: functional; method in brief: as §4
[15] = test system: Enterococcus faecalis; assay: Antibacterial activity against Streptococcus faecalis assessed as growth inhibition after 24 hrs; assay type: functional; method in brief: as §3
[16] = test system: Proteus vulgaris; assay: Antibacterial activity against Proteus vulgaris assessed as growth inhibition after 24 hrs; assay type: functional; method in brief: as §3
[17] = test system: Salmonella enterica subsp. enterica serovar Pullorum; assay: as §5; assay type: functional; method in brief: as §3
[18] = test system: Eimeria acervulina; assay: Anticoccidal activity against Eimeria acervulina assessed as improved weight gain in chicken; assay type: functional, organism-based; method in brief: as §1
[19] = test system: Eimeria tenella; assay: Anticoccidal activity against Eimeria tenella assessed as improved weight gain in chicken at 0.002%, po; assay type: functional, organism-based
[20] = Pseudomonas aeruginosa, 24 h, read-out: MIC
[21] = Nannizzia gypsea, 240 h, read-out: MIC
[22] = Staphylococcus, 24 h, read-out: MIC
[23] = Escherichia coli, 198, 24 h, read-out: MIC
[24] = Serratia marcescens, 24 h, read-out: MIC
[25] = Klebsiella pneumoniae, 24 h, read-out: MIC
[26] = Klebsiella aerogenes, 24 h, read-out: MIC
[27] = Salmonella enterica, 24 h, read-out: MIC
[28] = Candida albicans, 120 h, read-out: MIC
[29] = Enterococcus faecalis, 24 h, read-out: MIC
[30] = Proteus vulgaris, 24 h, read-out: MIC

| SMILES | MIC [2] | Activity [3] | Activity [4] | MIC [5, 20] [µg/mL] | MIC [6, 21] [µg/mL] | MIC [7, 22] [µg/mL] | MIC [8, 23] [µg/mL] | MIC [9, 24] [µg/mL] | MIC [10, 25] [µg/mL] | MIC [11, 26] [µg/mL] | MIC [12, 27] [µg/mL] | MIC [13, 28] [µg/mL] | MIC [14, 22] [µg/mL] | MIC [15, 29] [µg/mL] | MIC [16, 30] [µg/mL] | MIC [5] | MIC [7] | MIC [8] | MIC [9] | MIC [10] | further results |
| --- | --- | --- | --- | --- | --- | --- | --- | --- | --- | --- | --- | --- | --- | --- | --- | --- | --- | --- | --- | --- | --- |
| COC1C=CC(=O)C(C)(c2ccc(-c3ccccc3)cc2)O1 (single isomer, unassigned; isomer 1) | 8 µg/mL (≈ 27.2 µM) |  |  |  |  |  |  |  |  |  |  |  |  |  |  |  |  |  |  |  | Activity [1]: inactive |
| CN(C)C(=O)OC1C=CC(=O)C(C)(c2ccc(-c3ccccc3)cc2)O1 (stereo unspecified) | 6.2 µg/mL (≈ 17.6 µM) | Active | Active | 6.2 (≈ 17.6 µM) | 8 (≈ 22.8 µM) | 6.2 (≈ 17.6 µM) | 6.2 (≈ 17.6 µM) | 6.2 (≈ 17.6 µM) | 6.2 (≈ 17.6 µM) | 6.2 (≈ 17.6 µM) | 6.2 (≈ 17.6 µM) | 50 (≈ 142 µM) | 6.2 (≈ 17.6 µM) | 6.2 (≈ 17.6 µM) | 6.2 (≈ 17.6 µM) |  |  |  |  |  |  |
| COC1C=CC(=O)C(C)(c2ccc(-c3ccccc3)cc2)O1 (stereo in doubt; 1a) [listing 1 of 2 here] | 1 µg/mL (≈ 3.4 µM) |  | Active |  |  |  |  |  |  |  |  |  |  |  |  |  |  |  |  |  |  |
| COC1OC(C)(c2ccc(-c3ccccc3)cc2)C(=O)CC1N(C)C (single isomer, unassigned; isomer 1) [listing 1 of 2 here] |  |  |  |  |  |  |  |  |  |  |  |  |  |  |  | 6.2 µg/mL (≈ 18.3 µM) | 6.2 µg/mL (≈ 18.3 µM) | 6.2 µg/mL (≈ 18.3 µM) | 6.2 µg/mL (≈ 18.3 µM) | 6.2 µg/mL (≈ 18.3 µM) | MIC [6]: 8 µg/mL (≈ 23.6 µM); MIC [11]: 6.2 µg/mL (≈ 18.3 µM); MIC [12]: 6.2 µg/mL (≈ 18.3 µM); MIC [13]: 16 µg/mL (≈ 47.1 µM); MIC [14]: 6.2 µg/mL (≈ 18.3 µM); MIC [15]: 6.2 µg/mL (≈ 18.3 µM); MIC [16]: 6.2 µg/mL (≈ 18.3 µM) |
| COC1OC(C)(c2ccc(-c3ccccc3)cc2)C(=O)CC1N(C)C (single isomer, unassigned; isomer 1) [listing 2 of 2 here] | 8 µg/mL (≈ 23.6 µM) | Active | Active |  |  |  |  |  |  |  |  |  |  |  |  |  |  |  |  |  |  |
| COC1OC(C)(c2ccc(-c3ccccc3)cc2)C(O)CC1N(C)C (single isomer, unassigned; isomer 1) | inactive | Active | Active |  |  |  |  |  |  |  |  |  |  |  |  | inactive | inactive | inactive | inactive | inactive | MIC [6]: inactive; MIC [11]: inactive; MIC [17]: inactive; MIC [13]: inactive; MIC [14]: inactive; MIC [15]: inactive; MIC [16]: inactive |
| COC1C=CC(=O)C(C)(c2ccc(-c3ccccc3)cc2)O1 (stereo in doubt; 1a) [listing 2 of 2 here] |  |  |  | 6.2 (≈ 21.1 µM) | 2 (≈ 6.79 µM) | 6.2 (≈ 21.1 µM) | 6.2 (≈ 21.1 µM) | 6.2 (≈ 21.1 µM) | 6.2 (≈ 21.1 µM) | 6.2 (≈ 21.1 µM) | 6.2 (≈ 21.1 µM) | 32 (≈ 109 µM) | 6.2 (≈ 21.1 µM) | 6.2 (≈ 21.1 µM) | 6.2 (≈ 21.1 µM) |  |  |  |  |  |  |
| CNC(=O)OC1C=CC(=O)C(C)(c2ccc(-c3ccccc3)cc2)O1 (stereo unspecified) | 1.6 µg/mL (≈ 4.74 µM) |  | Active |  | 1.6 (≈ 4.74 µM) |  |  |  |  |  |  | 250 (≈ 741 µM) |  |  |  | inactive | inactive | inactive | inactive | inactive | MIC [11]: inactive; MIC [17]: inactive; MIC [14]: inactive; Activity [18]: inactive; MIC [15]: inactive; MIC [16]: inactive |
| COC1OC(C)(c2ccc(-c3ccccc3)cc2)C(=O)CC1N1CCN(C)CC1 (stereo unspecified) | 1.6 µg/mL (≈ 4.06 µM) | Active |  | 6.2 (≈ 15.7 µM) | 3.2 (≈ 8.11 µM) | 6.2 (≈ 15.7 µM) | 6.2 (≈ 15.7 µM) | 6.2 (≈ 15.7 µM) | 6.2 (≈ 15.7 µM) | 6.2 (≈ 15.7 µM) | 6.2 (≈ 15.7 µM) |  | 6.2 (≈ 15.7 µM) | 6.2 (≈ 15.7 µM) | 6.2 (≈ 15.7 µM) |  |  |  |  |  | Activity [1]: inactive |
| CCCCc1cc2c(=O)c(C(=O)OC)c[nH]c2cc1OCc1ccccc1 |  |  |  |  |  |  |  |  |  |  |  |  |  |  |  |  |  |  |  |  | Activity [19]: Active |
